Test results from ChEMBL document CHEMBL3392968 (Eur J Med Chem, 2015).
In brackets after ≈: the same amount, converted by molar mass. Activity calls are given as the source filed them. The rule behind the calls is not given here.

How the values were obtained:
[1] = target: T1, Histone deacetylase (Rattus norvegicus) (UniProt Q6P6W3+Q99P99+Q99P96+Q4QQW4+Q99P97+Q5RJZ2+B1WBY8); assay: Inhibition of HDAC in rat C6 cells assessed as increase in histone H3 acetylation at 5 uM after 6 hrs by flow cytometry (reference value: 4.5%); assay type: cell-based; parameters: scale not given: the % may be the effect or the level left
In short: (§1)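 C6 cells treated at 5 µM for 6, 15 or 24 h, with DMSO vehicle as control. Fixed in 1% paraformaldehyde, permeabilized with 0.1% Triton X-100, blocked in goat serum. Stained with anti-acetyl-H3 (Lys9) rabbit mAb (1:100, 1 h on ice), then FITC anti-rabbit IgG (20 µg/mL, 45 min). About 10000 events at 488 nm; acetylation quantified from MFI.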

C6 [2] = assay: Antimigratory activity against rat C6 cells assessed as cell migration level at 5 uM after 24 hrs by transwell chamber assay (reference value: 60%); assay type: functional, cell-based
In short: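 C6 cells grown to 70-80% confluency, serum-starved 24 h, then seeded at 10^5 cells/mL in serum-free HAM'S F12 into the upper chamber of an 8 µm-pore transwell; lower chamber held medium with 5% FCS. Compounds (5 µM final) added 2 h after seeding; 24 h at 37 °C. Migrated cells methanol-fixed, DAPI-stained, counted in five fields, scaled to insert area, expressed as % of cells seeded.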

[3] = target: T1, Histone deacetylase (Rattus norvegicus); assay: Inhibition of HDAC in rat C6 cells assessed as increase in histone H3 acetylation at 5 uM after 15 hrs by flow cytometry; assay type: cell-based; in short: as §1
C6 [4] = assay: Induction of cell cycle arrest in rat C6 cells assessed as increase in accumulation at S phase after 72 hrs by propidium iodide staining based flow cytometry; assay type: functional
In short: (§2)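 C6 cells at 5 µM. About 3 × 10^5 cells fixed in 70% cold ethanol overnight at 4 °C, then stained with 20 µg/mL PI plus 100 µg/mL RNase (final). 10^4 cells analysed by flow cytometry (linear FL3), with doublets excluded by FL3-Area/Width gating; G1, S and G2/M fractions taken from DNA content.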

C6 [5] = assay: Induction of cell cycle arrest in rat C6 cells assessed as accumulation at G1 phase after 24 and 48 hrs by propidium iodide staining based flow cytometry; assay type: functional; in short: as §2
C6 [6] = assay: Induction of cell cycle arrest in rat C6 cells assessed as accumulation at S phase after 24 and 48 hrs by propidium iodide staining based flow cytometry; assay type: functional; in short: as §2
C6 [7] = assay: Induction of cell cycle arrest in rat C6 cells assessed as accumulation at G2/M phase after 24 and 48 hrs by propidium iodide staining based flow cytometry; assay type: functional; in short: as §2
C6 [8] = assay: Cytotoxicity against rat C6 cells assessed as reduction in cell viability at 0.1 to 5 uM after 72 hrs by MTT assay; assay type: functional
In short: (§3)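 C6 cells (HAM'S F12, 10% FBS, 2 mM glutamine, 37 °C, 5% CO2) seeded at 5 × 10^4 cells/well and exposed to 0.1–5 µM for 24, 48 or 72 h. MTT reduction read at 570 nm; viability = A_sample/A_vehicle control × 100. Four independent experiments.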

[9] = Solubility in water at 50 mg incubated at 25 degC for 1 hr by HPLC method; assay type: physicochemical
C6 [10] = assay: Induction of necrosis in rat C6 cells after 25 to 72 hrs by Annexin-V/propidium iodide staining based flow cytometry; assay type: functional; conditions: in the assay text read “24 to 72 hrs” for “25 to 72 hrs”
In short: (§4)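 C6 cells treated at 5 µM for 24, 48 and 72 h. 2.5 × 10^5 cells stained with Annexin-V-FITC (10 min, room temperature, dark), then PI 5 µg/mL. At least 10^4 events collected (FL1/FL3). Late apoptotic cells were Annexin-V+/PI+; necrotic cells were Annexin-V−/PI+.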

[11] = Stability in pH 1.3 0.02 M […] buffer containing 0.1% (v/v) Cremophor ELP assessed as half life […] by HPLC method; assay type: physicochemical
In short: (§5)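 Reaction started by adding 1 mL of a 10^-4 M acetonitrile stock to 10 mL of buffer at 37 ± 0.5 °C. Buffers: pH 7.4, 0.02 M phosphate; pH 1.3, 0.02 M chloridric; both with 0.1% (v/v) Cremophor ELP. Followed by RP-C18 HPLC; run in triplicate, with mean rate constants reported.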

[12] = Stability in pH 1.3 0.02 M […] buffer containing 0.1% (v/v) Cremophor ELP assessed as pseudo-first-order rate constant […] by HPLC method; assay type: physicochemical; in short: as §5
C6 [13] = assay: Drug metabolism in rat C6 cells assessed as metabolite formation at 5 uM incubated for 24 hrs at 37 degC by LC/MS spectrometry; assay type: ADME, cell-based; conditions: c6, 24 h
In short: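 Glioma C6 cells incubated with 5 µM for 24 h at 37 °C. Cell lysates (2 mg) analysed by LC-MS, compared with untreated control lysates, to detect metabolite ions.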

C6 [14] = assay: Cytotoxicity against rat C6 cells assessed as reduction in cell viability at 0.1 to 5 uM after 48 hrs by MTT assay; assay type: functional; in short: as §3
Plasma [15] = assay: Stability in rat plasma assessed pseudo-first-order rate constant at 1 mg/mL by HPLC method; assay type: ADME, cell-free
In short: (§6)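 Human or rat plasma, obtained from citrated blood (0.3% citric acid) centrifuged at 3000 × g, diluted to 80% with 0.02 M phosphate buffer pH 7.4, incubated with compound at 37 °C. Samples centrifuged at 5000 × g; supernatant analysed by RP-C18 HPLC; remaining intact compound plotted against time to obtain kobs and half-life.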

[16] = Stability in pH 7.4 0.02 M phosphate buffer containing 0.1% (v/v) Cremophor ELP assessed as half life at […] by HPLC method; assay type: physicochemical; in short: as §5
[17] = Stability in pH 7.4 0.02 M phosphate buffer containing 0.1% (v/v) Cremophor ELP assessed as pseudo-first-order rate constant […] by HPLC method; assay type: physicochemical; in short: as §5
[18] = Effective permeability of the compound by PAMPA method; assay type: ADME; conditions: read-out: Peff
In short: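 PAMPA using a porcine polar brain lipid–impregnated filter. Donor: phosphate buffer pH 7.4/pH 6.5 with 500 µM compound and 20% iPrOH co-solvent; acceptor: same buffer. Incubated 18 h at room temperature; donor and acceptor concentrations measured by HPLC; Peff calculated from volumes, filter area (0.28 cm2) and time.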

[19] = Stability in rat plasma assessed half life at 1 mg/mL by HPLC method; assay type: ADME, cell-free; in short: as §6
C6 [20] = assay: Cytotoxicity against rat C6 cells assessed as reduction in cell viability at 0.1 to 5 uM after 24 hrs by MTT assay; assay type: functional, cell-based; in short: as §3
Plasma [21] = assay: Stability in human plasma assessed pseudo-first-order rate constant at 1 mg/mL by HPLC method; assay type: ADME, cell-free; in short: as §6
C6 [22] = assay: Induction of late apoptosis in rat C6 cells after 25 to 72 hrs by Annexin-V/propidium iodide staining based flow cytometry; assay type: functional; conditions: in the assay text read “24 to 72 hrs” for “25 to 72 hrs”; in short: as §4
[23] = Stability in human plasma assessed half life at 1 mg/mL by HPLC method; assay type: ADME, cell-free; in short: as §6
D(3) dopamine receptor = D(3) dopamine receptor (Rattus norvegicus, UniProt P19020); assay: Displacement of [3H]-7-OH-DPAT from dopamine D3 receptor in rat olfactory tubercle by scintillation counting method; assay type: tissue-based
D(3) dopamine receptor, sequence (P19020 whole entry): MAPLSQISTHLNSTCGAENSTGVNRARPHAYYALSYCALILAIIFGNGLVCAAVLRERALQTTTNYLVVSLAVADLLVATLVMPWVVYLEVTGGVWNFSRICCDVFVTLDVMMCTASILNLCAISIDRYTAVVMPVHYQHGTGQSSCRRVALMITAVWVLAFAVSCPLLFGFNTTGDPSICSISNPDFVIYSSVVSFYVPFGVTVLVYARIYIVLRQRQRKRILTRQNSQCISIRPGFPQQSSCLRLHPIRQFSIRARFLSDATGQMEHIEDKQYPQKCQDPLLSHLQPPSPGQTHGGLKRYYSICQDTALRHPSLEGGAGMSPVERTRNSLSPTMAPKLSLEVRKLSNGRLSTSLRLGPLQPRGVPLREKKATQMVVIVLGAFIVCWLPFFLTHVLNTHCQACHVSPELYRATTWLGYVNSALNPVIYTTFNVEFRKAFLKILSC

[24] = Displacement of [3H]-DTG from sigma 2 receptor guinea pig brain membranes incubated for 120 mins by scintillation counting method; parameters: species or system Cavia porcellus, Membrane
In short: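 Guinea pig brain membranes (360 µg protein) with 3 nM [3H]DTG and test compound (10^-5 to 10^-10 M) in 50 mM Tris-HCl pH 8.0, 120 min at room temperature, with 400 nM (+)-SKF10,047 masking σ1 sites. Nonspecific binding with 5 µM DTG; PEI-presoaked GF/B filtration, scintillation counting, Ki by EBDA/LIGAND.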

[25] = target: Sigma non-opioid intracellular receptor 1 (Cavia porcellus, UniProt Q60492); assay: Displacement of [3H]-(+)-pentazocine from sigma 1 receptor guinea pig brain membranes incubated for 150 mins by scintillation counting method; parameters: species or system Membrane
Sigma non-opioid intracellular receptor 1, sequence (Q60492 whole entry): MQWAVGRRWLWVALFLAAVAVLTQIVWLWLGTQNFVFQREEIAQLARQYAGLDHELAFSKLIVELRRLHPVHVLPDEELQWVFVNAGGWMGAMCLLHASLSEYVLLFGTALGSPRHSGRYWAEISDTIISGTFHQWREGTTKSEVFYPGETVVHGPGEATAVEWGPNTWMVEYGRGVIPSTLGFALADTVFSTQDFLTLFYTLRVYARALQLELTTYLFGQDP

C6 [26] = assay: Induction of necrosis in rat C6 cells after 24 to 72 hrs by Annexin-V/propidium iodide staining based flow cytometry
C6 [27] = assay: Cytotoxicity against rat C6 cells assessed as reduction in cell viability at 0.5 to 5 uM after 24 hrs by MTT assay; assay type: functional; in short: as §3
D(2) dopamine receptor = D(2) dopamine receptor (Rattus norvegicus, UniProt P61169); assay: Displacement of [3H]-spiperone from dopamine D2 receptor in rat striatum by scintillation counting method
D(2) dopamine receptor, sequence (P61169 whole entry): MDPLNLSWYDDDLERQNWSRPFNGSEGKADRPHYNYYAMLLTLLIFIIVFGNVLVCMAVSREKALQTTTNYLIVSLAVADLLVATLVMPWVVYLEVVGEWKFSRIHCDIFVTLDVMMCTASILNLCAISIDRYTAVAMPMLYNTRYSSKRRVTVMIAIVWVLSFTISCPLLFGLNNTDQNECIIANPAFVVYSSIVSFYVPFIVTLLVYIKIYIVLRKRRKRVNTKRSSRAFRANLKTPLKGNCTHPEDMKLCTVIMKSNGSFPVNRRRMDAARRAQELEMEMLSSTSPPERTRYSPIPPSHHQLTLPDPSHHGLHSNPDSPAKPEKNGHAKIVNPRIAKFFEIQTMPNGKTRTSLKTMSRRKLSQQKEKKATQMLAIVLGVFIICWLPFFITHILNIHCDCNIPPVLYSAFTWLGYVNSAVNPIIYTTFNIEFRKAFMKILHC

C6 [28] = assay: Induction of late apoptosis in rat C6 cells after 24 to 72 hrs by Annexin-V/propidium iodide staining based flow cytometry
[29] = target: T1, Histone deacetylase (Rattus norvegicus); assay: Inhibition of HDAC in rat C6 cells assessed as increase in histone H3 acetylation at 5 uM after 24 hrs by flow cytometry (reference value: 4.5%); assay type: cell-based; parameters: scale not given: the % may be the effect or the level left; in short: as §1

SMILES	Activity [1]	Activity [3]	K (Plasma [15]) [h⁻¹]	half-life at 1 mg/mL [19] [h]	K (Plasma [21]) [h⁻¹]	half-life at 1 mg/mL [23] [h]	Ki [24] [nM]	Activity (C6 [2])	Activity (C6 [4])	Activity (C6 [5])	Activity (C6 [6])	Activity (C6 [7])	Activity (C6 [8]) [%]	Activity (C6 [14])	Activity (C6 [20])	Ki (D(3) dopamine receptor) [nM]	other results
O=C(O)CCCc1ccccc1 [PHENYLBUTANOIC ACID]	14%	inactive						inactive	inactive	inactive	inactive	inactive					
O[C@@H](CCCN1CCC(O)(c2ccc(Cl)cc2)CC1)c1ccc(F)cc1							9.8									353	
O[C@H](CCCN1CCC(O)(c2ccc(Cl)cc2)CC1)c1ccc(F)cc1							32									1280	
O=C(CCCN1CCC(O)(c2ccc(Cl)cc2)CC1)c1ccc(F)cc1 [HALOPERIDOL]							18										
Cc1ccccc1NC(=N)Nc1ccccc1C [DITOLYLGUANIDINE]							22										
OC(CCCN1CCC(O)(c2ccc(Cl)cc2)CC1)c1ccc(F)cc1 (racemic) [HYDROXYHALOPERIDOL]	inactive	inactive					2	inactive	inactive	inactive	inactive	inactive		inactive			

Now from value to molecule, other results behind:

Activity [1]	Activity [3]	K (Plasma [15]) [h⁻¹]	half-life at 1 mg/mL [19] [h]	K (Plasma [21]) [h⁻¹]	half-life at 1 mg/mL [23] [h]	Ki [24] [nM]	SMILES	Activity (C6 [2])	Activity (C6 [4])	Activity (C6 [5])	Activity (C6 [6])	Activity (C6 [7])	Activity (C6 [8]) [%]	Activity (C6 [14])	Activity (C6 [20])	Ki (D(3) dopamine receptor) [nM]	other results
14%	inactive	6.41	0.108	0.008	92		O=C(CCCc1ccccc1)OC(CCCN1CCC(O)(c2ccc(Cl)cc2)CC1)c1ccc(F)cc1 (racemic)	Active	Active	inactive	inactive	inactive	40	60%	Dose-dependent effect		solubility at 1 h [9]: 1.2 µg/mL (≈ 2.29 µM); Activity (C6 [10]): 35%; half-life at 10000 µM [11]: 140 h; K [12]: 0.005 h⁻¹; Drug metabolism (C6 [13]): metabolite_detected; half-life at 10000 µM [16]: 127 h; K [17]: 0.005 h⁻¹; Papp [18]: 5.25 ×10⁻⁶ cm/s; IC50 (C6 [20]; C6, 24 h): 5000 nM; Activity (C6 [22]): 35%
inactive	inactive	3.09	0.224	0.008	90.7	118	O=C(CCCc1ccccc1)O[C@@H](CCCN1CCC(O)(c2ccc(Cl)cc2)CC1)c1ccc(F)cc1	Active	Active	inactive	inactive	inactive	40	60%	Dose-dependent effect	> 5000	Ki [25]: 230 nM; Activity (C6 [26]): 25%; Activity (C6 [27]): 50%; Ki (D(2) dopamine receptor): > 5000 nM; Activity (C6 [28]): 25%
16.1%	inactive	2.22	0.312	0.008	84.3	52.7	O=C(CCCc1ccccc1)O[C@H](CCCN1CCC(O)(c2ccc(Cl)cc2)CC1)c1ccc(F)cc1	Active	Active	inactive	inactive	inactive	40	60%	Dose-dependent effect	> 5000	Activity (C6 [10]): 40%; Activity [29]: 7.2%; Ki [25]: 87.5 nM; Activity (C6 [27]): 40%; Ki (D(2) dopamine receptor): > 5000 nM; Activity (C6 [22]): 40%
